Drawing on ChEMBL document CHEMBL1795268, “Synthesis and antimicrobial activity of some novel dicationic sulphonophanes” (2011), this text covers MIC and inhibition for ten molecules.

Each structure is given as a SMILES string. Converted amounts (≈) assume the structure as drawn. The source made the active and inactive calls. No cut-off for these calls is given here.

The test system of test [1] is Staphylococcus aureus. The test can be described thus: Antimicrobial activity against Staphylococcus aureus after 24 hrs by agar well diffusion assay. The class given is functional. The method, boiled down:
(§1)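 Bacterial isolates from a university culture collection were grown in Mueller-Hinton broth for 8 h at 37 °C, then swabbed onto nutrient agar plates. Test solutions went into wells cut in the agar, with commercial antibiotics as positive reference. Plates were incubated at 37 °C for 24 h, and the MIC was read from the zones of inhibition.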

Test [2] relates to Bacillus subtilis. The test can be described thus: Antimicrobial activity against Bacillus subtilis after 24 hrs by agar well diffusion assay. The class given is functional. The method, boiled down: as §1
Test [3] deals with Vibrio cholerae. The test can be described thus: Antimicrobial activity against Vibrio cholerae after 24 hrs by agar well diffusion assay. Format: functional.
Test [4] has as its system Candida albicans. The test can be described thus: Antifungal activity against Candida albicans after 48 hrs by agar well diffusion assay. Format: functional. In a few lines:
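C. albicans, kept on Sabouraud's dextrose agar, was grown in Sabouraud's dextrose broth at 37 °C for 8 h to make the inoculum for agar well diffusion. The MIC was recorded.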

Test [5] has as its system Proteus vulgaris. The test can be described thus: Antimicrobial activity against Proteus vulgaris after 24 hrs by agar well diffusion assay. Format: functional. The method, boiled down: as §1
Test [6] deals with Escherichia coli. The test can be described thus: Antimicrobial activity against Escherichia coli after 24 hrs by agar well diffusion assay. Format: functional. The method, boiled down:
as §1

In test [7] the target is Gyrase B (Escherichia coli) (UniProt Q6S6F1). Nature of the test: Inhibition of Escherichia coli DNA gyrase B.

Regarding `O=S1(=O)c2ccc(cc2)Cn2cc[n+](c2)Cc2ccc(cc2)C[n+]2ccn(c2)Cc2ccc1cc2.[Br-].[Br-]`, the MIC in test [1] is 25 µg/mL; in test [2], 30 µg/mL; in test [3], 70 µg/mL; in test [4] it was 25 µg/mL; in test [5] it was 40 µg/mL; in test [6], 60 µg/mL.
As for `O=S1(=O)c2ccc(cc2)Cn2cc[n+](c2)Cc2ccc(cc2)S(=O)(=O)c2ccc(cc2)C[n+]2ccn(c2)Cc2ccc1cc2.[Br-].[Br-]`, the MIC came out at 5 µg/mL in test [1]; 10 µg/mL in test [2]; 10 µg/mL in test [3]; 5 µg/mL in test [4]; 15 µg/mL in test [5]; 15 µg/mL in test [6]. The inhibition result in test [7] is “Active”.
As to `O=S1(=O)c2ccc(cc2)Cn2cc[n+](c2)Cc2ccccc2C[n+]2ccn(c2)Cc2ccc1cc2.[Br-].[Br-]`, the MIC came out at 40 µg/mL in test [1]; 40 µg/mL in test [2]; 35 µg/mL in test [3]; 20 µg/mL in test [4]; 60 µg/mL in test [5]; 30 µg/mL in test [6].
As for `O=C(O)c1cn(C2CC2)c2cc(N3CCNCC3)c(F)cc2c1=O` [CIPROFLOXACIN], the MIC was determined as 5 µg/mL (≈ 15.1 µM) in test [1]; 5 µg/mL (≈ 15.1 µM) in test [2]; 10 µg/mL (≈ 30.2 µM) in test [3]; 10 µg/mL (≈ 30.2 µM) in test [5]; 5 µg/mL (≈ 15.1 µM) in test [6].
With `COc1cc2c(OC)cc1C[n+]1ccn(c1)Cc1ccc(cc1)S(=O)(=O)c1ccc(cc1)Cn1cc[n+](c1)C2.[Br-].[Br-]`, the MIC in test [1] worked out at 10 µg/mL; in test [2], 15 µg/mL; in test [3] it was 40 µg/mL; in test [4], 10 µg/mL; in test [5] it was 30 µg/mL; in test [6], 30 µg/mL.
As for `O=C1c2ccc(cc2)C[n+]2ccn(c2)Cc2ccc(cc2)S(=O)(=O)c2ccc(cc2)Cn2cc[n+](c2)Cc2ccc1cc2.[Br-].[Br-]`, the MIC in test [1] stood at 15 µg/mL; in test [2], 15 µg/mL; in test [3], 5 µg/mL; in test [4], 5 µg/mL; in test [5], 30 µg/mL; in test [6], 25 µg/mL. For the same molecule, the inhibition entry in test [7] is “Active”.
For `O=C1c2ccc(cc2)C[n+]2ccn(c2)Cc2ccc(cc2)S(=O)(=O)c2ccc(cc2)Cn2cc[n+](c2)Cc2ccc(cc2)C(=O)c2cccc1c2.[Br-].[Br-]`, the MIC came to 40 µg/mL in test [1]; 35 µg/mL in test [2]; 30 µg/mL in test [3]; 15 µg/mL in test [4]; 25 µg/mL in test [5]; 30 µg/mL in test [6].
As to `O=S1(=O)c2ccc(cc2)Cn2cc[n+](c2)Cc2ccc(cc2)-c2cccc(c2)-c2ccc(cc2)C[n+]2ccn(c2)Cc2ccc1cc2.[Br-].[Br-]`, the MIC in test [1] came out at 30 µg/mL; in test [2] it was 15 µg/mL; in test [3], 25 µg/mL; in test [4] it was 5 µg/mL; in test [5], 20 µg/mL; in test [6], 25 µg/mL.
In the case of `O=S1(=O)c2ccc(cc2)Cn2cc[n+](c2)Cc2cccc(c2)C[n+]2ccn(c2)Cc2ccc1cc2.[Br-].[Br-]`, the MIC in test [1] came out at 30 µg/mL; in test [2] it was 20 µg/mL; in test [3], 35 µg/mL; in test [4] it was 40 µg/mL; in test [5] it was 40 µg/mL; in test [6], 55 µg/mL.
`Clc1ccccc1C(c1ccccc1)(c1ccccc1)n1ccnc1` [CLOTRIMAZOLE] came in with an MIC in test [4] of 5 µg/mL (≈ 14.5 µM).
